Results on one compound are retold here after ChEMBL document CHEMBL3232705, “Discovery of isoquinolinone indole acetic acids as antagonists of chemoattractant receptor homologous molecule expressed on Th2 cells (CRTH2) for the treatment of allergic inflammatory diseases” (J Med Chem, 2014).

The source made the active and inactive calls. The calls are words filed in the database; no cut-off is given here.

Data set [1] has as its system Mus musculus. In words: Antiallergic activity in house dust mite-induced allergic airway disease BALB/c mouse model assessed as reduction in eosinophil level in bronchoalveolar lavage fluid at 40 mg/kg, po after 72 hrs of HDM challenge. It counts as functional, organism-based. Also noted: dose 40 mg/kg. Particulars: Lung. Put shortly:
(§1)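 BALB/c mice given house dust mite intratracheally via a catheter passed through the vocal cords. Test article 40 mg/kg orally once daily; dexamethasone 1 mg/kg ip once daily as reference. Total and differential BAL cells (eosinophils, macrophages, lymphocytes, neutrophils) counted 72 h after HDM challenge. Mean ± SEM, Mann–Whitney U test.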

Data set [2] in a line: Clearance in dog at 2 mg/kg, iv. The class given is ADME, organism-based, Canis lupus familiaris. More on the design: dose 2 mg/kg, route intravenous. Particulars: in vivo. A digest of the protocol: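 Single intravenous dose of 2 mg/kg and single oral dose of 10 mg/kg, given separately, in rat, dog and monkey. Clearance and half-life taken from the iv arm; Cmax from the oral arm.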

The nature of data set [3]: Volume of distribution at steady state in dog at 2 mg/kg, iv. The class given is ADME, organism-based, Canis lupus familiaris. More on the design: dose 2 mg/kg, route intravenous. Particulars: in vivo, read-out: Vdss.
Data set [4] relates to Mus musculus. In words: Antiallergic activity in house dust mite-induced allergic airway disease BALB/c mouse model assessed as reduction in macrophage level in bronchoalveolar lavage fluid at 40 mg/kg, po after 72 hrs of HDM challenge. It counts as functional, organism-based. More on the design: dose 40 mg/kg. Particulars: Lung. A digest of the protocol:
as §1

Data set [5] deals with Mus musculus. In words: Antiallergic activity in house dust mite-induced allergic airway disease BALB/c mouse model assessed as reduction in lymphocyte level in bronchoalveolar lavage fluid at 40 mg/kg, po after 72 hrs of HDM challenge. Particulars: Lung. More on the design: dose 40 mg/kg. It counts as functional, organism-based. A digest of the protocol:
as §1

A further data set addresses Cytochrome P450 2C9 (Homo sapiens, UniProt P11712). In words: Inhibition of CYP2C9 (unknown origin). The class given is ADME.
The subject of data set [6] is Ovis aries. In words: Inhibition of carbachol-induced airway hyperresponsiveness in sheep at 3 mg/kg, iv bid. More on the design: dose 3 mg/kg. The class given is functional, organism-based.
Another data set has as its target Cytochrome P450 2D6 (Homo sapiens, UniProt P10635). In words: Inhibition of CYP2D6 (unknown origin). It counts as ADME.
The next data set addresses T1, Thromboxane A2 receptor (Homo sapiens, UniProt P21731).
T1 sequence (P21731 whole entry): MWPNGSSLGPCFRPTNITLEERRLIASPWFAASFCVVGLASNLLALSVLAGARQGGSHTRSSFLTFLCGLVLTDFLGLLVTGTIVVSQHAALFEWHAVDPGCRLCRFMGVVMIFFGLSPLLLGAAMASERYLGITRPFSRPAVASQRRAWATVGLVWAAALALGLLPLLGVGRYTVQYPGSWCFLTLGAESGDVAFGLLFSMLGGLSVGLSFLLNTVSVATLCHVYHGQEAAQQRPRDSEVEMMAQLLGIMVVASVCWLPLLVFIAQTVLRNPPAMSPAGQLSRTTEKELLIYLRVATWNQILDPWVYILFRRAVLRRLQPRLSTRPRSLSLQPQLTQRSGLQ
In words: Antagonist activity at TXA2 receptor (unknown origin) by FRET assay.

Data set [7] deals with T2, Prostaglandin D2 receptor (Homo sapiens, UniProt Q13258).
T2 sequence (Q13258 whole entry): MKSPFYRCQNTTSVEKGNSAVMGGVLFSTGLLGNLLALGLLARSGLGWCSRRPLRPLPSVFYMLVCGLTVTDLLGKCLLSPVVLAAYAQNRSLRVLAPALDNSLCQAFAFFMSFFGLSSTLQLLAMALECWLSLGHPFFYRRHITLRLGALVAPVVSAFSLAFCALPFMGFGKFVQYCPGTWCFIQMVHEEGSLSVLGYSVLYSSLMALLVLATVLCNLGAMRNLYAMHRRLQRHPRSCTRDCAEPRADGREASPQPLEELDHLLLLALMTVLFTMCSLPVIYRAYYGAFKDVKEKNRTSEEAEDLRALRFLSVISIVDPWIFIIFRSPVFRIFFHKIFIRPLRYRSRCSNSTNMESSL
In words: Binding affinity to DP1 receptor (unknown origin) by FRET assay.

The subject of the next data set is Rattus norvegicus. In words: Oral bioavailability. Particulars: in vivo.
Data set [8] in a line: Volume of distribution at steady state in rat at 2 mg/kg, iv. The class given is ADME, organism-based. Also noted: dose 2 mg/kg, route intravenous. Particulars: in vivo, read-out: Vdss.
A further data set relates to Cavia porcellus. In words: Antiallergic activity in ovalbumin-induced allergic lung inflammation Hartley guinea pig model assessed as eosinophil level in bronchoalveolar lavage fluid at 20 mg/kg, po administered 1 hr before and 6 hrs after ovalbumin challenge after 24 hrs. More on the design: dose 20 mg/kg. The class given is functional, organism-based. Put shortly: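 Female Hartley guinea pigs (375–425 g) sensitized ip on days 1 and 5 with 100 μg OVA plus 100 mg aluminum hydroxide in PBS, then challenged on day 15 with aerosolized 0.01% OVA for 60 min. Dosed orally 1 h before and 6 h after challenge; vehicle was Tween 80 in cherry syrup. On day 16, lungs lavaged with 2 × 10 mL PBS. Total cells counted by hemocytometer; differentials from stained cytospins. Unpaired t test.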

A short description of data set [9]: Volume of distribution at steady state in monkey at 2 mg/kg, iv. Particulars: rhesus monkey, in vivo, read-out: Vdss. More on the design: dose 2 mg/kg, route intravenous. The class given is ADME, organism-based, Macaca mulatta.
For data set [10], the system named is Mus musculus. In words: Antiallergic inflammatory activity in oxazolone induced contact hypersensitivity mouse model assessed as reduction ear swelling at 3 mg/kg, po prior to oxazolone and 7 hrs post challenge measured after 24 hrs. The class given is functional. A digest of the protocol: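 Mice sensitized on the shaved abdomen with 2% oxazolone in ethanol one week before challenge. Dosed orally 1 h before the left ear was challenged with 10 μL of 2% oxazolone (ethanol on the right ear as control), then redosed 7 h after challenge. Ear thickness measured by micrometer; swelling taken as 24 h post-challenge minus pre-challenge thickness. Unpaired t test.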

Data set [11] has as its system Ovis aries. In words: Inhibition of Ascaris-induced airway bronchoconstriction in sheep assessed as inhibition of bronchoalveolar lavage fluid inflammation at 1 mg/kg, iv qd for 7 days. It counts as functional, organism-based. Also noted: dose 1 mg/kg. Particulars: Lung. A digest of the protocol: (§2)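 Sheep given 1 mg/kg iv once daily for 7 days before Ascaris suum allergen challenge. Early and late responses read as airway resistance above baseline, compared with each animal's historical untreated values. After the AHR measurement, three bronchi per sheep were lavaged for cell counts.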

The target of another data set is T3, Cytochrome P450 2B6 (Homo sapiens, UniProt P20813).
T3 sequence (P20813 whole entry): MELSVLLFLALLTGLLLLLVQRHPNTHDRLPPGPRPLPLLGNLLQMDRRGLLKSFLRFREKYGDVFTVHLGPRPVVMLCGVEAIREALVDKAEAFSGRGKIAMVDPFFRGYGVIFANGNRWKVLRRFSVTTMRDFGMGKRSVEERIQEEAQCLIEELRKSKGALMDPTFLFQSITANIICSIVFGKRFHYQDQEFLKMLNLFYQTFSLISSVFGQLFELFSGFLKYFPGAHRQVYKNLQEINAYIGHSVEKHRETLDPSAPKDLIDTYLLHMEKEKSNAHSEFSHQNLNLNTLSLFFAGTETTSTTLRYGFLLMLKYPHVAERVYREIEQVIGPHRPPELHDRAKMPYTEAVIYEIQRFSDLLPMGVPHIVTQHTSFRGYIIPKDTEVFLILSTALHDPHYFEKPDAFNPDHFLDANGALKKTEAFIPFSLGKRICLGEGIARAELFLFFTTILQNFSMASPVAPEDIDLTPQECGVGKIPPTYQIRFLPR
In words: Inhibition of CYP2B6 (unknown origin). The class given is ADME.

The subject of data set [12] is Ovis aries. In words: Inhibition of Ascaris-induced airway bronchoconstriction in sheep assessed as inhibition of late phase allergic airway bronchoconstriction at 1 mg/kg, iv qd for 7 days. The class given is functional, organism-based. Also noted: dose 1 mg/kg. A digest of the protocol: as §2
In data set [13] the test system is Ovis aries. In words: Inhibition of Ascaris-induced airway bronchoconstriction in sheep assessed as inhibition of early phase allergic airway bronchoconstriction at 3 mg/kg, iv bid. It counts as functional, organism-based. Also noted: dose 3 mg/kg.
A short description of data set [14]: Oral bioavailability in dog at 10 mg/kg. It counts as ADME, organism-based, Canis lupus familiaris. Particulars: in vivo.

Chain of Cytochrome P450 2D6 (P10635 whole entry): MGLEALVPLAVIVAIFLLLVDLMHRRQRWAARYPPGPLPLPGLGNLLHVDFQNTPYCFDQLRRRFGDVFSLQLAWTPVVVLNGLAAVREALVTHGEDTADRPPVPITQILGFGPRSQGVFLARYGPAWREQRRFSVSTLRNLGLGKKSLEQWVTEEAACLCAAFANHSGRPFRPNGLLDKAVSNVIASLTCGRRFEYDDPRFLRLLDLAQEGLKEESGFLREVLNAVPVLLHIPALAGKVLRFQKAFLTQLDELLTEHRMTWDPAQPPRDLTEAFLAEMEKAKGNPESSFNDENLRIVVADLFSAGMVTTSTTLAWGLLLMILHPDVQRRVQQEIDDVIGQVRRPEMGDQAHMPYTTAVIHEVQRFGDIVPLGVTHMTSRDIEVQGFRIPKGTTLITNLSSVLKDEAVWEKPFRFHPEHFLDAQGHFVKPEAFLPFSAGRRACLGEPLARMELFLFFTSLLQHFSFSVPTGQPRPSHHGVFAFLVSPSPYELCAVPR
Chain of Cytochrome P450 2C9 (P11712 whole entry): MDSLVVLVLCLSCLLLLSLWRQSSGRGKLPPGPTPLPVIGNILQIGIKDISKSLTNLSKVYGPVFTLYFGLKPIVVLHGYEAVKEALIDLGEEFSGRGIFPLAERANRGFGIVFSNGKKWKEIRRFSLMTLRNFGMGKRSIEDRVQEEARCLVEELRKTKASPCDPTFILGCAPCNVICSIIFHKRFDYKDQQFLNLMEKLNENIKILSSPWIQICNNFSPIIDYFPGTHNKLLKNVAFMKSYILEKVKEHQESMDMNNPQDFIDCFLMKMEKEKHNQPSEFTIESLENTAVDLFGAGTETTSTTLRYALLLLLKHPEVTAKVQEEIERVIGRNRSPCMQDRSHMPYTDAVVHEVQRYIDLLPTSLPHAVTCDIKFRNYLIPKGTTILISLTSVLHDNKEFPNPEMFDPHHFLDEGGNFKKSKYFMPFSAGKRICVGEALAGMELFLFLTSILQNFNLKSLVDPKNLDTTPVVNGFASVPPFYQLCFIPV

On to `Cc1c(-c2cn(C(C)C)c(=O)c3ccccc23)c2cc(F)ccc2n1CC(=O)O`, for which the inhibition result in the data set on Mus musculus [1], in the data set with Mus musculus [5], in the data set on Ovis aries [6], with Cavia porcellus, in the data set with Ovis aries [11] and with Ovis aries [12] was “Active” in each case. In data set [2], this compound showed a clearance of 5.6 mL/min/kg. For the same compound, the values for the Vd in data set [3], in data set [8] and in [9] were 0.7 L/kg, 1.2 L/kg and 0.95 L/kg, respectively. Further, the inhibition result with Mus musculus [4] and in the data set on Ovis aries [13] was “inactive” throughout. In addition, the IC50 on Cytochrome P450 2C9 is 55 µM; on Cytochrome P450 2D6, greater than 100 µM; against Thromboxane A2 receptor, greater than 1 µM; in [7], 16 µM; on Cytochrome P450 2B6, greater than 100 µM. Moreover, the values for the bioavailability (with Rattus norvegicus; in data set [14]) were 35% and 32%, respectively. The inhibition in vivo at 3 mg/kg in the data set with Mus musculus [10] was 50.5%.
